According to ChEMBL document CHEMBL1152541, “Staurosporine tethered peptide ligands that target cAMP-dependent protein kinase (PKA): optimization and selectivity profiling” (Bioorg Med Chem, 2009):
*1 amine or outer side, *2 acyl side, *3 side chain or, on linkers, in order; H or OH if unused. Where a SMILES comes first, the peptide text is derived from it. Bridges are numbered along the chain shown (N, C = ends). [ ]: non-standard residue; d: D form. The star is where a group is joined. Staurosporine = CO[C@@H]1[C@H](N(C)*)C[C@H]2O[C@]1(C)n1c3ccccc3c3c4c(c5c6ccccc6n2c5c31)C(=O)NC4; Suc = O=C(CCC(=O)[*:2])[*:1]; Dap = NC[C@H](N)C(=O)O; βAla = NCCC(=O)O

What was measured:
[1] = biological target: Phosphatidylinositol 4-phosphate 3-kinase C2 domain-containing subunit beta (Homo sapiens) (UniProt O00750); experiment: Binding affinity to human PIK3C2beta at 500 nM by cell-based competition binding assay relative to control in presence of DTT
[2] = biological target: T1, Serine/threonine-protein kinase PLK4 (Homo sapiens) (UniProt O00444); experiment: Binding affinity to human PLK4 at 500 nM by cell-based competition binding assay relative to control in presence of DTT
T1 sequence (whole entry): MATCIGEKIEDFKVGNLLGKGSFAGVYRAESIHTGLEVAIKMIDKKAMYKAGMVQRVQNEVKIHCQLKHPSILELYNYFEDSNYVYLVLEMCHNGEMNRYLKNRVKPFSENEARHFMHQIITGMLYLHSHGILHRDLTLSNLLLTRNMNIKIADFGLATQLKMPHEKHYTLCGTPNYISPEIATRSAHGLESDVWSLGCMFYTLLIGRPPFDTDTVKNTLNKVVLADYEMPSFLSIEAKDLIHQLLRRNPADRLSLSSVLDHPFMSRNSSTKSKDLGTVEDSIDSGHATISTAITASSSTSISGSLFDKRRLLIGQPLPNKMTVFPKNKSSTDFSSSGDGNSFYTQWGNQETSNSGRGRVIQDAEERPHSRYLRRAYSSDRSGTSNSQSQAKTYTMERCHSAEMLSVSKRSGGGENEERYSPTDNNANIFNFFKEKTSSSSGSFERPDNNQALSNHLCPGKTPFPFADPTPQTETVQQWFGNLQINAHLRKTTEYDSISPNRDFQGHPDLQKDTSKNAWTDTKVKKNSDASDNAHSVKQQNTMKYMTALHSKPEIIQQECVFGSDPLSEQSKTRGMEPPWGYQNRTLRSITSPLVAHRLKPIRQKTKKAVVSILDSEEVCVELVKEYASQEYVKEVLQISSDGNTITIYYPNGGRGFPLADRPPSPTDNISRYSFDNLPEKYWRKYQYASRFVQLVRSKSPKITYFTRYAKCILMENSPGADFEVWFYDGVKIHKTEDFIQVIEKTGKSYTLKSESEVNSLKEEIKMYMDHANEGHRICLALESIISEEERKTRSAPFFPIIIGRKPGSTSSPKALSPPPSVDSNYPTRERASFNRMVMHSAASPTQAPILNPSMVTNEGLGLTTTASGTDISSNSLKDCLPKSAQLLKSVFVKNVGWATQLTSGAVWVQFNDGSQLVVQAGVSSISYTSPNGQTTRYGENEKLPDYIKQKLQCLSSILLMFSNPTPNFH

[3] = biological target: Cyclin-dependent kinase 2 (Homo sapiens) (UniProt P24941); experiment: Binding affinity to human CDK2 at 500 nM by cell-based competition binding assay relative to control in presence of DTT
Summary of the method: (§1)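 Kinase binding profiling ran on a commercial (Ambit) competitive binding screen against a panel of 90 kinases. The screen used reducing conditions with 7.5 mM DTT. To withstand the DTT, the bivalent ligand was tested as its amide isostere, with the disulfide replaced. A staurosporine derivative carrying a 3 β-alanine linker was run as the reference compound.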

[4] = biological target: Insulin-like growth factor 1 receptor (Homo sapiens) (UniProt P08069); experiment: Binding affinity to human IGF1R at 500 nM by cell-based competition binding assay relative to control in presence of DTT
Summary of the method: (§2)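 Competition binding screen (Ambit) across a panel of 90 kinases, scoring test ligand displacement of each kinase's binding relative to control. The screen ran under reducing conditions with 7.5 mM DTT.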

[5] = biological target: Mitogen-activated protein kinase 8 (Homo sapiens) (UniProt P45983); experiment: Binding affinity to human JNK1 at 500 nM by cell-based competition binding assay relative to control in presence of DTT; summary of the method: as §2
[6] = biological target: Mitogen-activated protein kinase 14 (Homo sapiens) (UniProt Q16539); experiment: Binding affinity to human p38alpha at 500 nM by cell-based competition binding assay relative to control in presence of DTT
[7] = biological target: Cyclin-dependent kinase 16 (Homo sapiens) (UniProt Q00536); experiment: Binding affinity to human PCTK1 at 500 nM by cell-based competition binding assay relative to control in presence of DTT
[8] = biological target: Dual specificity tyrosine-phosphorylation-regulated kinase 1B (Homo sapiens) (UniProt Q9Y463); experiment: Binding affinity to human DYRK1B at 200 nM by cell-based competition binding assay relative to control in presence of DTT
Summary of the method: (§3)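 Commercial (Ambit) competitive kinase-binding panel of 90 kinases measured the binding profile. Run under reducing conditions of 7.5 mM DTT. Binding is expressed relative to control.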

[9] = biological target: Receptor-type tyrosine-protein kinase FLT3 (Homo sapiens) (UniProt P36888); experiment: Binding affinity to human FLT3 at 200 nM by cell-based competition binding assay relative to control in presence of DTT; summary of the method: as §3
[10] = biological target: Platelet-derived growth factor receptor beta (Homo sapiens) (UniProt P09619); experiment: Binding affinity to human PDGFRbeta at 200 nM by cell-based competition binding assay relative to control in presence of DTT
[11] = biological target: Serine/threonine-protein kinase PLK1 (Homo sapiens) (UniProt P53350); experiment: Binding affinity to human PLK1 at 200 nM by cell-based competition binding assay relative to control in presence of DTT
[12] = biological target: T2, Tyrosine-protein kinase ZAP-70 (Homo sapiens) (UniProt P43403); experiment: Binding affinity to human ZAP70 at 200 nM by cell-based competition binding assay relative to control in presence of DTT
T2 sequence (whole entry): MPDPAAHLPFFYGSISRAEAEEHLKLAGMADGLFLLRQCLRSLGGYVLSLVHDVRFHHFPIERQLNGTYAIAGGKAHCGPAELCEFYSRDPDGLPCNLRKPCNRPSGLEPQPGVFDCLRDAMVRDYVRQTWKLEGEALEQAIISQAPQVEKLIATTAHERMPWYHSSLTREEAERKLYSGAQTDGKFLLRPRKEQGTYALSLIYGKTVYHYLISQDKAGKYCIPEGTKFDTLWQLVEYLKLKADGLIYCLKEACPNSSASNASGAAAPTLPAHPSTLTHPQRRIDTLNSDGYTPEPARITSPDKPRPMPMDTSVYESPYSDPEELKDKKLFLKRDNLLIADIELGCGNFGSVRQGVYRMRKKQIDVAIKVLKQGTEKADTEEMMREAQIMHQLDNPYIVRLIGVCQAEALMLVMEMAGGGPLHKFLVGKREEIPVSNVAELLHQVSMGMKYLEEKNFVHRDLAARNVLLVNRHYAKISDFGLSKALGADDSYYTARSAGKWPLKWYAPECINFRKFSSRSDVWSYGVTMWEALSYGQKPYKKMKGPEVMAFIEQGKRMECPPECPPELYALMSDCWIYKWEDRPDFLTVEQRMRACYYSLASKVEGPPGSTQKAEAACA

[13] = biological target: Cyclin-dependent kinase 19 (Homo sapiens) (UniProt Q9BWU1); experiment: Binding affinity to human CDK11 at 50 nM by cell-based competition binding assay relative to control in presence of DTT; summary of the method: as §1
[14] = biological target: Receptor-type tyrosine-protein kinase FLT3 (Homo sapiens) (UniProt P36888); experiment: Binding affinity to human FLT3 at 50 nM by cell-based competition binding assay relative to control in presence of DTT; summary of the method: as §3

Sequence of Receptor-type tyrosine-protein kinase FLT3 (Homo sapiens) (P36888 whole entry): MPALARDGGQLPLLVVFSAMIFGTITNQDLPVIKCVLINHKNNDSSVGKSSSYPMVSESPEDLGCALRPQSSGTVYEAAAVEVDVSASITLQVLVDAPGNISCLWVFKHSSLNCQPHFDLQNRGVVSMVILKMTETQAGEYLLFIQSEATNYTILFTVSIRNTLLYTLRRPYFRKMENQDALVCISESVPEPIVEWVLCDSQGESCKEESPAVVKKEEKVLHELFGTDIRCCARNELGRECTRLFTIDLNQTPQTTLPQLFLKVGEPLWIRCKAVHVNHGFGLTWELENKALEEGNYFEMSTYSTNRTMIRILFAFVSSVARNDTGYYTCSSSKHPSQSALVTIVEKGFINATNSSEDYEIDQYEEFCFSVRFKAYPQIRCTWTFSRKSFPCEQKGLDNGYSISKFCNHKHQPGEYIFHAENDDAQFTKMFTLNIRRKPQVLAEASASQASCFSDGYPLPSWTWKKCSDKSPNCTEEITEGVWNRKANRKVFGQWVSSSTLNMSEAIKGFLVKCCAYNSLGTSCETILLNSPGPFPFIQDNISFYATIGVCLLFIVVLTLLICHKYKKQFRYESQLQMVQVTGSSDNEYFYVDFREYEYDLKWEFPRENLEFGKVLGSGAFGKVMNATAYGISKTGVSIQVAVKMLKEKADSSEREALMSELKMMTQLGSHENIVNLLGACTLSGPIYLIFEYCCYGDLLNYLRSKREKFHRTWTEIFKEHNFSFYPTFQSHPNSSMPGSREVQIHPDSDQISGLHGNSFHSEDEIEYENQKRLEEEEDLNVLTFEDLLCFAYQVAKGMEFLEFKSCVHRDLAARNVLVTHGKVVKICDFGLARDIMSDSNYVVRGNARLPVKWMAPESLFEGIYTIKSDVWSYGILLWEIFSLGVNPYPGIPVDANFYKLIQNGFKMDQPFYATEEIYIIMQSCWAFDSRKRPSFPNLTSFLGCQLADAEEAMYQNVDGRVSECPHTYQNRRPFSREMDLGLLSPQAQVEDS
Sequence of Dual specificity tyrosine-phosphorylation-regulated kinase 1B (Homo sapiens) (Q9Y463 whole entry, looked up): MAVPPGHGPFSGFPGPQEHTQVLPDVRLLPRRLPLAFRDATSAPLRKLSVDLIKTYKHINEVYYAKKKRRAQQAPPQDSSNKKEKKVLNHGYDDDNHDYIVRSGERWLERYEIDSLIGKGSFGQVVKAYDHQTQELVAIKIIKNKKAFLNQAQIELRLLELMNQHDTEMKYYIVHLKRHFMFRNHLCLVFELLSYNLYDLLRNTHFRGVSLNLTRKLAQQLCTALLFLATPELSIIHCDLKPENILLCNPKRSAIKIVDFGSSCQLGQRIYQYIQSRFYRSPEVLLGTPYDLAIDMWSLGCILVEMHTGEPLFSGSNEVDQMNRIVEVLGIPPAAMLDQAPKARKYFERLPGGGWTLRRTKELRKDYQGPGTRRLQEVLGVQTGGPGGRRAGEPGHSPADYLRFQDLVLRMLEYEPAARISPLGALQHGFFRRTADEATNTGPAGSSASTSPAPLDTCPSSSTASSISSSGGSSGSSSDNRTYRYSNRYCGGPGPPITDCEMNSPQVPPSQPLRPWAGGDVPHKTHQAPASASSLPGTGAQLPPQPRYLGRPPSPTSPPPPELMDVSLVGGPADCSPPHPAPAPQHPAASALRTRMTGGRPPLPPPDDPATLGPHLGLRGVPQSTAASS
Sequence of Serine/threonine-protein kinase PLK1 (Homo sapiens) (P53350 whole entry): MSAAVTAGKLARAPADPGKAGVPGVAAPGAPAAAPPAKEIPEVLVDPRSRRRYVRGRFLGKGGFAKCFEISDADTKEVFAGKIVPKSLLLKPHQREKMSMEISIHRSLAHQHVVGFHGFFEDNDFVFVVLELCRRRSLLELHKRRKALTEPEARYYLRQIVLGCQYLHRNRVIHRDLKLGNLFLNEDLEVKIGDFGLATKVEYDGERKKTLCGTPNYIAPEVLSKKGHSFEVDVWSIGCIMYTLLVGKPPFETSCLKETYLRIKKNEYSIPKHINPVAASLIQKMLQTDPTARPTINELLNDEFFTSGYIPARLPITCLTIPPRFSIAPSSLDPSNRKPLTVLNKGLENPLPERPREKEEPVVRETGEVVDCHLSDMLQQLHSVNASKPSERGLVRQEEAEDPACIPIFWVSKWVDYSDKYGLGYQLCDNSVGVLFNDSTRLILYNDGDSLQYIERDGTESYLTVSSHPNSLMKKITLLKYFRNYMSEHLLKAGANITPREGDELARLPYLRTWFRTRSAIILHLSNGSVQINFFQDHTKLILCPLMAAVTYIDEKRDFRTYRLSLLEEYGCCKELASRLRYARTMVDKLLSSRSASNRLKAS
Sequence of Insulin-like growth factor 1 receptor (Homo sapiens) (P08069 31-736 limits assumed): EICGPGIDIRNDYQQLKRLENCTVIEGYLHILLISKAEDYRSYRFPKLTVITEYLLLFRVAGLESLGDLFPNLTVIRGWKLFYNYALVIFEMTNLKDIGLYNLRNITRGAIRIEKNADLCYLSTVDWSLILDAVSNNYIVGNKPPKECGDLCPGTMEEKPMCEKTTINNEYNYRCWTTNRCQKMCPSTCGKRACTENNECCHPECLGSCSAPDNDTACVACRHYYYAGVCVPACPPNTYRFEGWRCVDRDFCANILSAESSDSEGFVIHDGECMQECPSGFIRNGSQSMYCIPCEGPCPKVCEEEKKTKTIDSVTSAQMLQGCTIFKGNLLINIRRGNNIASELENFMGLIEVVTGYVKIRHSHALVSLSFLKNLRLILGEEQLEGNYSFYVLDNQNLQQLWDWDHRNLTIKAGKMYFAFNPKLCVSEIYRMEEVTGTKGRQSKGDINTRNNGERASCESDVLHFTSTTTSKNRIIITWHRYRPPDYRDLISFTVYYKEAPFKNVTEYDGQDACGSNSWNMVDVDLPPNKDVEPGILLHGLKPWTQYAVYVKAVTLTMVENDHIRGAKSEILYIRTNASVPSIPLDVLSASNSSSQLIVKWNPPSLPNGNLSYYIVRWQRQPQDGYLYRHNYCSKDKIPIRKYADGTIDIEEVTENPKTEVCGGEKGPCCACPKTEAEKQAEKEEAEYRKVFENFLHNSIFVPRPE
Sequence of Insulin-like growth factor 1 receptor (Homo sapiens) (P08069 741-1367 limits assumed): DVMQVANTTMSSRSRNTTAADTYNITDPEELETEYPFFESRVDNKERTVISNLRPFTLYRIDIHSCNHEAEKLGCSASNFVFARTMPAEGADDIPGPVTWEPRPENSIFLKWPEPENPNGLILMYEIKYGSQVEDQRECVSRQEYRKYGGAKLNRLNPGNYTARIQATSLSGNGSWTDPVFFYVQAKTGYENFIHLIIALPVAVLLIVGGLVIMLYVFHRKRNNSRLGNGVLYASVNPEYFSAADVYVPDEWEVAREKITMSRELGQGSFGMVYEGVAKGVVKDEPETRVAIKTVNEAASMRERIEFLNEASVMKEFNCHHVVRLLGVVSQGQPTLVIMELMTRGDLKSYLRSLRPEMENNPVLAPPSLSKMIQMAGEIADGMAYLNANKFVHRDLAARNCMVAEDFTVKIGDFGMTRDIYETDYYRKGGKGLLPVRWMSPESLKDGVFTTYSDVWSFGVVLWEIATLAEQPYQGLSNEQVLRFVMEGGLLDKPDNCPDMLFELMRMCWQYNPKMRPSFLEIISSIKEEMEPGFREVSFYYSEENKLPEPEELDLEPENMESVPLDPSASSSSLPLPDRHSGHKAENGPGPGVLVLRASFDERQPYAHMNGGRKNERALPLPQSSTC
Sequence of Mitogen-activated protein kinase 8 (Homo sapiens) (P45983 whole entry): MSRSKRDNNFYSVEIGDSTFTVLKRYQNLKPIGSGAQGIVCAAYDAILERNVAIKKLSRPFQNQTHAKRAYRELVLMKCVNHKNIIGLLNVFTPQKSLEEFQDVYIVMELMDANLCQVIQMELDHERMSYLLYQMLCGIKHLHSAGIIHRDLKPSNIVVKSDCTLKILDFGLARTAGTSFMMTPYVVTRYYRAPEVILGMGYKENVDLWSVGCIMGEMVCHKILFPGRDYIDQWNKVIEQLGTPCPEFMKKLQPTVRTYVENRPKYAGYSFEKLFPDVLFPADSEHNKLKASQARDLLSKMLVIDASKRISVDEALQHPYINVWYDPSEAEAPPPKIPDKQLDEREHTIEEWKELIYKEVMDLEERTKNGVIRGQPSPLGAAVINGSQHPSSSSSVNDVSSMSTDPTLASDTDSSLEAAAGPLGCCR
Sequence of Cyclin-dependent kinase 16 (Homo sapiens) (Q00536 whole entry): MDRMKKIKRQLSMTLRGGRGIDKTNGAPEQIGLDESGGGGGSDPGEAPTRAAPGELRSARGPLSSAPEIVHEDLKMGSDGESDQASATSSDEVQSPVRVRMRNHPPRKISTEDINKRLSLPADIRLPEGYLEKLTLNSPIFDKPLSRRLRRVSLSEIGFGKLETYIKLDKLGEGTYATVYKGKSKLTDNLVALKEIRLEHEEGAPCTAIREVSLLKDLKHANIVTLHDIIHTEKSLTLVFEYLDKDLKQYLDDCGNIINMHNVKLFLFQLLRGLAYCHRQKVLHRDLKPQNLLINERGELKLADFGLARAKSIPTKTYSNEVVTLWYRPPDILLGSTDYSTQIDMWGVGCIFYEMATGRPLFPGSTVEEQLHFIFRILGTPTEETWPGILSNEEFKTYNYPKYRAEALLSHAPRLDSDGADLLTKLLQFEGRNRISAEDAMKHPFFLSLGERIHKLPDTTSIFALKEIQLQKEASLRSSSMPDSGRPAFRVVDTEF
Sequence of Cyclin-dependent kinase 19 (Homo sapiens) (Q9BWU1 whole entry): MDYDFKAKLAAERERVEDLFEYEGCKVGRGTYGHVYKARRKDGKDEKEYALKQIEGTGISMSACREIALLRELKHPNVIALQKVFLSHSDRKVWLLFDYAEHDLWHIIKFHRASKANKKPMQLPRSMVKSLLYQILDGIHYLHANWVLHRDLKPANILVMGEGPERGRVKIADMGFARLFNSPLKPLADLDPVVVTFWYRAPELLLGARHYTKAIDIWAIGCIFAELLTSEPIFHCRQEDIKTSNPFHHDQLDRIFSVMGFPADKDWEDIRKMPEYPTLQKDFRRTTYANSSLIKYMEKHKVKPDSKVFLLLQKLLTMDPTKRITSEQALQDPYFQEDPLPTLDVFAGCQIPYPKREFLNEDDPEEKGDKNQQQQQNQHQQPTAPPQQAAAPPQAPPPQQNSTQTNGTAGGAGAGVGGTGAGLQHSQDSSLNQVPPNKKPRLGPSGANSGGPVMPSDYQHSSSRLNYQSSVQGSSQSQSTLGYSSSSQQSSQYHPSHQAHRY

CO[C@@H]1[C@H](N(C)C(=O)CCC(=O)NCCC(=O)NCCC(=O)NCCC(N)=O)C[C@H]2O[C@]1(C)n1c3ccccc3c3c4c(c5c6ccccc6n2c5c31)C(=O)NC4
Activity [1]: 98%
Activity [2]: 3.6%
Activity [3]: 69%
Activity [4]: 82%
Activity [5]: 52%
Activity [6]: 93%
Activity [7]: 75%

CO[C@@H]1[C@H](N(C)C(=O)CCC(=O)NCCC(=O)NCCC(=O)NCCC(=O)NCCC(=O)NCCC(=O)NCCC(=O)NCCC(=O)N[C@H]2CSSC[C@@H](C(=O)NCC(N)=O)NC(=O)CNC(=O)[C@H](Cc3ccccc3)NC(=O)[C@H](C(C)C)NC(=O)[C@H](CCCNC(=N)N)NC(=O)[C@H](Cc3ccccc3)NC(=O)[C@H](C(C)C)NC2=O)C[C@H]2O[C@]1(C)n1c3ccccc3c3c4c(c5c6ccccc6n2c5c31)C(=O)NC4 ({Staurosporine-Suc-βAla-βAla-βAla-βAla-βAla-βAla-βAla}-CVFRVFGCG-NH2; disulfide 1-8)
Activity [8]: 14%
Activity [9]: 1%
Activity [10]: 3.2%
Activity [11]: 95%
Activity [12]: 16%

CO[C@@H]1[C@H](N(C)C(=O)CCC(=O)NCCC(=O)NCCC(=O)NCCC(=O)NCCC(=O)NCCC(=O)NCCC(=O)NCCC(=O)N[C@H]2CNC(=O)C[C@@H](C(N)=O)NC(=O)CNC(=O)[C@H](Cc3ccccc3)NC(=O)[C@H](C(C)C)NC(=O)[C@H](CCCNC(=N)N)NC(=O)[C@H](Cc3ccccc3)NC(=O)[C@H](C(C)C)NC2=O)C[C@H]2O[C@]1(C)n1c3ccccc3c3c4c(c5c6ccccc6n2c5c31)C(=O)NC4 ({Staurosporine-Suc-βAla-βAla-βAla-βAla-βAla-βAla-βAla}-[Dap]VFRVFGD-NH2; lactam 1-8)
Activity [13]: 100%
Activity [14]: 7.4%
